From ChEMBL document CHEMBL4689842, “EUbOPEN Chemogenomics Library wave 1” (2021)

System: Fibroblast
Test: Multiplex assay against human fibroblast
Type: toxicity, cell-based
Summary of the method: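 With compound added, live cells were imaged on a CQ1 microscope at 37°C and 5% CO2; staining with Hoechst33342, BioTracker Green Microtubule Cytoskeleton Dye, MitoTracker Red and Annexin V Alexa Fluor 680 had been done at seeding. The CellPathfinder machine-learning gating scheme split cells into Hoechst high-intensity objects or normal cells, normal cells into healthy, pyknosed or fragmented nuclei, and pyknosed cells into mitotic or apoptotic. The tubulin, mitochondrial-mass and membrane-permeability phenotypes are per cents of healthy-nucleus cells.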

[1] = 12 h, 1 µM, compound concentration 1 uM, replicate 1
[2] = 12 h, 1 µM, compound concentration 1 uM, replicate 2
[3] = 12 h, 10 µM, compound concentration 10 uM, replicate 1
[4] = 12 h, 10 µM, compound concentration 10 uM, replicate 2
[5] = 24 h, 1 µM, compound concentration 1 uM, replicate 1
[6] = 24 h, 1 µM, compound concentration 1 uM, replicate 2
[7] = 24 h, 10 µM, compound concentration 10 uM, replicate 1
[8] = 24 h, 10 µM, compound concentration 10 uM, replicate 2
[9] = 48 h, 1 µM, compound concentration 1 uM, replicate 1
[10] = 48 h, 1 µM, compound concentration 1 uM, replicate 2
[11] = 48 h, 10 µM, compound concentration 10 uM, replicate 1
[12] = 48 h, 10 µM, compound concentration 10 uM, replicate 2

Structure (SMILES): CN1C2CCC1CC(OC(c1ccc(F)cc1)c1ccc(F)cc1)C2.Cl (centres undefined)
- Population Apoptotic (%) [1]: 53%
- Population Fragmented Nuclei (%) [1]: 26%
- Population Healthy Nuclei (%) [1]: 45%
- Population Hoechst High Intensity Objects (%) [1]: 12%
- Population Membrane Permeable-Phenotype (%) [1]: 21%
- Population Mitochondria Different-Phenotype (%) [1]: 11%
- Population Mitotic Cells (%) [1]: 46%
- Population Normal (%) [1]: 87%
- Population Pyknosed Nuclei (%) [1]: 27%
- Population Tubulin-Different-Phenotype (%) [1]: 52%
- Total Cell Count [1]: 106
- Population Apoptotic (%) [2]: 100%
- Population Fragmented Nuclei (%) [2]: 5%
- Population Healthy Nuclei (%) [2]: 92%
- Population Hoechst High Intensity Objects (%) [2]: 2%
- Population Membrane Permeable-Phenotype (%) [2]: 3%
- Population Mitochondria Different-Phenotype (%) [2]: 4%
- Population Mitotic Cells (%) [2]: 0%
- Population Normal (%) [2]: 97%
- Population Pyknosed Nuclei (%) [2]: 1%
- Population Tubulin-Different-Phenotype (%) [2]: 8%
- Total Cell Count [2]: 69
- Population Apoptotic (%) [3]: 64%
- Population Fragmented Nuclei (%) [3]: 31%
- Population Healthy Nuclei (%) [3]: 50%
- Population Hoechst High Intensity Objects (%) [3]: 9%
- Population Mitochondria Different-Phenotype (%) [3]: 37%
- Population Mitotic Cells (%) [3]: 36%
- Population Normal (%) [3]: 90%
- Population Pyknosed Nuclei (%) [3]: 18%
- Population Tubulin-Different-Phenotype (%) [3]: 68%
- Total Cell Count [3]: 148
- Population Apoptotic (%) [4]: 80%
- Population Fragmented Nuclei (%) [4]: 8%
- Population Healthy Nuclei (%) [4]: 78%
- Population Hoechst High Intensity Objects (%) [4]: 6%
- Population Membrane Permeable-Phenotype (%) [4]: 10%
- Population Mitochondria Different-Phenotype (%) [4]: 89%
- Population Mitotic Cells (%) [4]: 20%
- Population Normal (%) [4]: 93%
- Population Pyknosed Nuclei (%) [4]: 13%
- Population Tubulin-Different-Phenotype (%) [4]: 49%
- Total Cell Count [4]: 78
- Population Apoptotic (%) [5]: 53%
- Population Fragmented Nuclei (%) [5]: 24%
- Population Healthy Nuclei (%) [5]: 58%
- Population Hoechst High Intensity Objects (%) [5]: 13%
- Population Membrane Permeable-Phenotype (%) [5]: 26%
- Population Mitochondria Different-Phenotype (%) [5]: 4%
- Population Mitotic Cells (%) [5]: 46%
- Population Normal (%) [5]: 86%
- Population Pyknosed Nuclei (%) [5]: 17%
- Population Tubulin-Different-Phenotype (%) [5]: 58%
- Total Cell Count [5]: 99
- Population Apoptotic (%) [6]: 20%
- Population Fragmented Nuclei (%) [6]: 3%
- Population Healthy Nuclei (%) [6]: 90%
- Population Hoechst High Intensity Objects (%) [6]: 2%
- Population Membrane Permeable-Phenotype (%) [6]: 4%
- Population Mitotic Cells (%) [6]: 80%
- Population Normal (%) [6]: 97%
- Population Pyknosed Nuclei (%) [6]: 6%
- Population Tubulin-Different-Phenotype (%) [6]: 8%
- Total Cell Count [6]: 82
- Population Apoptotic (%) [7]: 38%
- Population Fragmented Nuclei (%) [7]: 38%
- Population Healthy Nuclei (%) [7]: 45%
- Population Hoechst High Intensity Objects (%) [7]: 17%
- Population Membrane Permeable-Phenotype (%) [7]: 15%
- Population Mitochondria Different-Phenotype (%) [7]: 40%
- Population Mitotic Cells (%) [7]: 61%
- Population Normal (%) [7]: 82%
- Population Pyknosed Nuclei (%) [7]: 15%
- Population Tubulin-Different-Phenotype (%) [7]: 60%
- Total Cell Count [7]: 160
- Population Apoptotic (%) [8]: 80%
- Population Fragmented Nuclei (%) [8]: 16%
- Population Healthy Nuclei (%) [8]: 64%
- Population Hoechst High Intensity Objects (%) [8]: 3%
- Population Membrane Permeable-Phenotype (%) [8]: 6%
- Population Mitochondria Different-Phenotype (%) [8]: 78%
- Population Mitotic Cells (%) [8]: 20%
- Population Normal (%) [8]: 96%
- Population Pyknosed Nuclei (%) [8]: 19%
- Population Tubulin-Different-Phenotype (%) [8]: 25%
- Total Cell Count [8]: 107
- Population Apoptotic (%) [9]: 28%
- Population Fragmented Nuclei (%) [9]: 34%
- Population Healthy Nuclei (%) [9]: 52%
- Population Hoechst High Intensity Objects (%) [9]: 13%
- Population Membrane Permeable-Phenotype (%) [9]: 22%
- Population Mitochondria Different-Phenotype (%) [9]: 1%
- Population Mitotic Cells (%) [9]: 71%
- Population Normal (%) [9]: 86%
- Population Pyknosed Nuclei (%) [9]: 12%
- Population Tubulin-Different-Phenotype (%) [9]: 45%
- Total Cell Count [9]: 126
- Population Apoptotic (%) [10]: 0%
- Population Healthy Nuclei (%) [10]: 64%
- Population Hoechst High Intensity Objects (%) [10]: 11%
- Population Membrane Permeable-Phenotype (%) [10]: 9%
- Population Mitochondria Different-Phenotype (%) [10]: 6%
- Population Mitotic Cells (%) [10]: 100%
- Population Normal (%) [10]: 88%
- Population Pyknosed Nuclei (%) [10]: 0%
- Population Tubulin-Different-Phenotype (%) [10]: 47%
- Total Cell Count [10]: 127
- Population Apoptotic (%) [11]: 80%
- Population Fragmented Nuclei (%) [11]: 47%
- Population Healthy Nuclei (%) [11]: 45%
- Population Hoechst High Intensity Objects (%) [11]: 25%
- Population Membrane Permeable-Phenotype (%) [11]: 9%
- Population Mitochondria Different-Phenotype (%) [11]: 27%
- Population Mitotic Cells (%) [11]: 20%
- Population Normal (%) [11]: 74%
- Population Pyknosed Nuclei (%) [11]: 7%
- Population Tubulin-Different-Phenotype (%) [11]: 78%
- Total Cell Count [11]: 191
- Population Apoptotic (%) [12]: 100%
- Population Fragmented Nuclei (%) [12]: 64%
- Population Healthy Nuclei (%) [12]: 35%
- Population Hoechst High Intensity Objects (%) [12]: 16%
- Population Membrane Permeable-Phenotype (%) [12]: 11%
- Population Mitochondria Different-Phenotype (%) [12]: 18%
- Population Mitotic Cells (%) [12]: 0%
- Population Normal (%) [12]: 83%
- Population Pyknosed Nuclei (%) [12]: 0%
- Population Tubulin-Different-Phenotype (%) [12]: 79%
- Total Cell Count [12]: 259
